From ChEMBL document CHEMBL1275337, “Biflavonoids from Torreya nucifera displaying SARS-CoV 3CL(pro) inhibition” (Bioorg Med Chem, 2010)

Assays:
[1] = biological target: T1, Replicase polyprotein 1ab (Severe acute respiratory syndrome-related coronavirus, UniProt P0C6X7); assay: Non-competitive inhibition of SARS coronavirus 3C-like protease by Dixon plot analysis
How it was run: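 Inhibition mode comes from FRET protease rates at substrate concentrations of 2.5, 5.0 and 10.0 µM across several inhibitor concentrations. Ki is taken from Dixon (1/V versus [I]) and Lineweaver-Burk plots; type is assigned from Vmax versus inhibitor concentration. Triplicate experiments.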

[2] = biological target: T1, Replicase polyprotein 1ab; assay: Inhibition of SARS coronavirus 3C-like protease after 60 mins by FRET assay
[3] = biological target: Replicase polyprotein 1ab (Severe acute respiratory syndrome-related coronavirus) (UniProt P0C6X7); assay: Inhibition of SARS coronavirus 3C-like protease at 200 uM after 60 mins by FRET assay

SMILES | Ki [1] [µM] | IC50 [2] [µM] | inhibition [3] [%]
O=c1cc(-c2ccc(O)c(-c3c(O)cc(O)c4c(=O)cc(-c5ccc(O)cc5)oc34)c2)oc2cc(O)cc(O)c12 [AMENTOFLAVONE] | 13.8 |  | 
COc1ccc(-c2cc(=O)c3c(O)cc(O)c(-c4cc(-c5cc(=O)c6c(O)cc(OC)cc6o5)ccc4OC)c3o2)cc1 [SCIADOPITISIN] | 35.6 | 38.4 | 
O=c1cc(-c2ccc(O)cc2)oc2cc(O)cc(O)c12 [APIGENIN] |  | 281 | 40
CC(C)c1cc2c(cc1O)[C@@]1(C)CCC[C@@](C)(CO)[C@@H]1CC2 [18-HYDROXYFERRUGINOL] |  | 221 | 45.8
CC(C)c1cc2c(cc1O)[C@@]1(C)CCCC(C)(C)[C@@H]1CC2 [FERRUGINOL] |  | 49.6 | 92.7
COc1ccc(-c2cc(=O)c3c(O)cc(O)cc3o2)cc1-c1c(O)cc(O)c2c(=O)cc(-c3ccc(O)cc3)oc12 [BILOBETIN] | 80.4 | 72.3 | 
O=c1cc(-c2ccc(O)c(O)c2)oc2cc(O)cc(O)c12 [LUTEOLIN] |  | 20 | 
COC(=O)[C@]1(C)CCC[C@]2(C)c3ccc(C(C)C)cc3CC[C@@H]12 [METHYL DEHYDROABIETATE] |  | 207 | 46.7
CC(C)C1=CC2=CC[C@@H]3[C@](C)(CCC[C@@]3(C)C(=O)O)[C@H]2CC1 [ABIETIC ACID] |  | 189 | 58
CC(C)c1cc2c(cc1O)[C@@]1(C)CC[C@H](O)C(C)(C)[C@@H]1CC2 [HINOKIOL] |  | 233 | 39.1
CC(C)c1cc2c(cc1O)[C@@]1(C)CCC[C@@](C)(C=O)[C@@H]1CC2 [18-OXOFERRUGINOL] |  | 163 | 70.5
CC(=O)Oc1cc2c(cc1C(C)C)CC[C@H]1[C@](C)(CO)CCC[C@]21C |  | 129 | 78.6
C=C[C@@]1(C)CC[C@H]2C(=CC[C@@H]3[C@]2(C)CCC[C@@]3(C)C(=O)O)C1 [ISOPIMARIC ACID] |  | 283 | 28.9
COc1cc(O)c2c(=O)cc(-c3ccc(OC)c(-c4c(O)cc(O)c5c(=O)cc(-c6ccc(O)cc6)oc45)c3)oc2c1 [GINKGETIN] | 30.2 | 32 | 
C=C1CC[C@H]2[C@](C)(CO)CCC[C@]2(C)[C@H]1CC/C(C)=C\CO [KAYADIOL] |  | 138 | 75.2
